Bioassay records as filed in PubChem.
Compounds with a hit are over-represented: about 6% of the library has one in this group of screens.
PostGolgi yeast: growth inhibition of a yeast mutant, post-Golgi transport screen; post-Golgi transport phenotypic cell assay; AID 739; 0.9% of 98,000 active; inhibition, % at 10 µM;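 also: yeast cells grown in 1536-well plates; yeast grown about 18 h at 30C before absorbance read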
tolC growth inh: blocks growth of E. coli BW25113 tolC mutant. 2.2% of 65,000 active. AID 573. OD615. growth inhibition, % at 10 µM (by protocol);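 active = growth inhibition at or above a cutoff equal to the mean over every tested compound plus 3 SD, cut at about 60% in these data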;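 also: growth measured after 20 h incubation at 37 °C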
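Test system: tolC-deleted E. coli BW25113 | Medium: LB with kanamycin 50 µg/mL | Compound dosing: Single concentration, 10 µM final per compound | Schedule: 37 °C, 20 h exposure | Measured by: OD at 615 nm | Evaluation: Percent growth inhibition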
E coli WT exp: blocks growth of wild type E. coli BW25113 | OD600 absorbance | growth inhibition, % at 100 µM | 0.15% of 98,000 active | AID 710;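 active = growth inhibition above about 50% at one test dose, limit read from the data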;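 also: growth measured after 20 h incubation at 37 °C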
PostGolgi ctrl: yeast control strain growth, post-Golgi counter-screen; AID 738; efflux-deficient yeast background strain, growth absorbance A615, 16 h; inhibition, % at 10 µM; 5% of 98,000 active
EphB4 ephrin blk: EphB4-ephrin-B2 interaction antagonism; P54760; EphB4 LBD / TNYL-RAW-Alexa532 peptide, fluorescence polarization; inhibition, % at 7 µM; 0.15% of 97,000 active;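 active = inhibition above the screen-wide mean inhibition plus 3 SD, cut at about 15% in these data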
Each line names hits and unclear results; the compound was inactive in the other large screens. Rule as the data show it, unless noted: active = inhibition above about 30%; inactive = the rest.

COc1cc(S(=O)(=O)n2ccc(C)n2)c(OC)cc1Cl	PostGolgi ctrl 34 (no result: tolC growth inh)
COc1ccc(NC(=O)CN2CCN(C3c4ccccc4-c4ccccc43)CC2)c(OC)c1	PostGolgi ctrl 68
CSc1nc2ccc(S(=O)(=O)N(C)C)cc2s1	none (no result: tolC growth inh)
CN(C)C(=O)N1CCC(C(=O)NCc2ccccc2)CC1	PostGolgi ctrl 37.6 (no result: EphB4 ephrin blk)
Cn1nnc2cc(C(=O)NC(C)(C)C)ccc21	PostGolgi ctrl 37
COC(=O)c1ccccc1NC(=S)NC(=O)COc1ccccc1Cl	PostGolgi ctrl 31 (no result: tolC growth inh)
O=C(Nc1nnc(-c2ccccc2)o1)c1ccc(Cl)cc1	PostGolgi yeast 110, tolC growth inh 99, PostGolgi ctrl 74
O=C(COc1ccc2ccccc2c1)NCCn1ccc2ccccc21	PostGolgi ctrl 48 (no result: tolC growth inh)
COCCCNC(=O)c1ccccc1NS(=O)(=O)c1ccc(C)cc1	none
CN(Cc1ccccc1)S(=O)(=O)c1ccc(C(=O)Nc2nnc(C3CC3)o2)cc1	tolC growth inh 100
CCOC(=O)c1c(N)sc(C(O)(C(F)(F)F)C(F)(F)F)c1-c1ccc(F)cc1	none (no result: tolC growth inh)
CCCCC1CCC(c2nc(-c3ccccn3)no2)CC1 (centres undefined)	PostGolgi ctrl 38
COc1ccc(OCC(O)Cn2cnc(-c3ccc(Br)cc3)c2)cc1 (centres undefined)	none (no result: PostGolgi yeast, tolC growth inh, E coli WT exp, PostGolgi ctrl)
CS(=O)(=O)N1CCC(C(=O)NCCN2CCN(Cc3ccccc3)CC2)CC1	PostGolgi yeast 31.4 (no result: EphB4 ephrin blk)
O=C(c1cccc2ccccc12)N1CCN(CC2CC=CCC2)CC1 (centres undefined)	none
COc1cccc(C(=O)NCCn2ccc3ccccc32)c1	PostGolgi ctrl 40 (no result: EphB4 ephrin blk)
CC(C)Oc1cccc(-c2nnc(SCC(=O)Nc3ccc4c(c3)OCCO4)n2N)c1	none (no result: tolC growth inh)
Cc1nc(NS(=O)(=O)c2ccccc2C)c2c3c(sc2n1)CCC3	PostGolgi ctrl 46.8 (no result: tolC growth inh)
CCOC(=O)c1ccc(NC(=O)c2cn(-c3ccccc3)nc2-c2ccncc2)cc1	PostGolgi yeast 90, PostGolgi ctrl 30 (no result: tolC growth inh)
C/C(N)=C(/C#N)C(=O)CSc1nc2ccccc2[nH]1	none (no result: tolC growth inh)
CCOc1cc(CNCCO)cc(Br)c1OCc1ccc(Cl)cc1	E coli WT exp 78 (no result: tolC growth inh)
C=CCc1ccc(OCCCOc2ccc(C)cc2OC)c(OC)c1	none (no result: tolC growth inh)
Cc1ccc(N2C(=O)C(Cl)=C(N3CCN(C)CC3)C2=O)c(C)c1	none (no result: PostGolgi yeast, tolC growth inh, E coli WT exp, PostGolgi ctrl)
Cc1cccc(OCCSCc2nc3ccccc3[nH]2)c1	none (no result: tolC growth inh)
N#CC(C(=O)C1CCCCC1)c1nc2ccccc2[nH]1 (centres undefined)	PostGolgi ctrl 47.0
Cc1cccc(OCCCCc2c(C)n[nH]c2C)c1	tolC growth inh 100.0
COc1ccc(C(=O)N2c3cc4c(cc3C(C)=CC2(C)C)OCO4)cc1	tolC growth inh 74
COc1cccc(OCCCCN2CC(C)OC(C)C2)c1 (centres undefined)	PostGolgi yeast 86, PostGolgi ctrl 43 (no result: tolC growth inh)
Cc1cccc2cc(C#N)c(NCCCn3ccnc3)nc12	PostGolgi yeast 40
COc1cc(C2Nn3c(nnc3-c3ccccc3OC)S2)ccc1O (centres undefined)	none (no result: PostGolgi yeast, tolC growth inh, E coli WT exp, PostGolgi ctrl)
O=C1/C(=C/c2cccs2)N=C(c2cccs2)N1Nc1ccccc1	none (no result: tolC growth inh)
CC(=NCc1ccco1)c1c(C)[nH]n(-c2nc3ccccc3s2)c1=O	none
CCn1cnc2sc(C(=O)N3CCN(c4ccc(OC)cc4)CC3)c(C)c2c1=O	PostGolgi ctrl 32
CCCNC(=O)COC(=O)c1ccccc1OCc1ccc(Cl)cc1	none (no result: tolC growth inh)
COC(=O)Cn1cnc(=O)c(C#N)c1/C=C/N(C)C	none
S=c1[nH]nc(C2CCCCC2)n1/N=C/c1ccc(Br)s1	none (no result: tolC growth inh)
Cc1ccc(-n2c(CSc3nc(C)cc(C)n3)nnc2SCC(=O)NCc2ccco2)cc1	none
C=CCn1c(COc2ccccc2)nnc1SC(C)C(=O)N/N=C/c1cc(Cl)ccc1O (centres undefined)	none (no result: tolC growth inh)
CN(C)C(=O)N1CCC(C(=O)NCc2ccc(F)cc2)CC1	none
O=C(CN1CCOCC1)NCC12CC3CC(CC(C3)C1)C2	PostGolgi ctrl 36.7
Cc1ccc(NC(=O)c2cc(S(=O)(=O)c3ccccc3)ccc2Cl)cc1	none (no result: tolC growth inh)
O=C(COc1ccc(Cl)cc1)N/N=C/CCc1ccccc1	none (no result: tolC growth inh)
CCCCOc1ccc(S(=O)(=O)N2CCCCCC2)cc1	tolC growth inh 62
CCCCCOCC1CC(C/C(C)=N/Nc2nc(-c3ccccc3)cs2)C(=O)O1 (centres undefined)	none (no result: tolC growth inh)
